Measured values: ChEMBL document CHEMBL1149190, “Generation of new protein kinase inhibitors utilizing cytochrome p450 mutant enzymes for indigoid synthesis” (J Med Chem, 2004)

Legend:
[1] = biological target: T1, Glycogen synthase kinase-3 (Homo sapiens, UniProt P49840+P49841); assay: (§1) Residual porcine GSK-3-alpha/beta kinase activity with L240C/N297Q mutant cytochrome P450 2A6 extract; type: protein assay; design: concentration or dose not given beside the values; details: Sus scrofa; target entry is the homologue from another species
T1 sequence (P49840 whole entry, looked up): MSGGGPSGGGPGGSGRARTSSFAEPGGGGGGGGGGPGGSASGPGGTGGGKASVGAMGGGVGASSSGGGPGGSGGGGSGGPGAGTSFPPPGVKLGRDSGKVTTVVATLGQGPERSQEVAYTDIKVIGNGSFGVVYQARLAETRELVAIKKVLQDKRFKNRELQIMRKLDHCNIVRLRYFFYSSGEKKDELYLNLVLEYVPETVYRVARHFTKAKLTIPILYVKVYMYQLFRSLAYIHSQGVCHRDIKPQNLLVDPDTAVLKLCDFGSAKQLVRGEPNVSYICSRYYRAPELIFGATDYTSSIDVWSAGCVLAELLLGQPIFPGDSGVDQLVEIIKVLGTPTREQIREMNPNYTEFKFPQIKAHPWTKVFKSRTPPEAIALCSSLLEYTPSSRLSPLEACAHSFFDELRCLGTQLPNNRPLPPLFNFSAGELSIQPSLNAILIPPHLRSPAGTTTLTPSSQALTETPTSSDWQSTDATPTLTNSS
T1 sequence (P49841 whole entry, looked up): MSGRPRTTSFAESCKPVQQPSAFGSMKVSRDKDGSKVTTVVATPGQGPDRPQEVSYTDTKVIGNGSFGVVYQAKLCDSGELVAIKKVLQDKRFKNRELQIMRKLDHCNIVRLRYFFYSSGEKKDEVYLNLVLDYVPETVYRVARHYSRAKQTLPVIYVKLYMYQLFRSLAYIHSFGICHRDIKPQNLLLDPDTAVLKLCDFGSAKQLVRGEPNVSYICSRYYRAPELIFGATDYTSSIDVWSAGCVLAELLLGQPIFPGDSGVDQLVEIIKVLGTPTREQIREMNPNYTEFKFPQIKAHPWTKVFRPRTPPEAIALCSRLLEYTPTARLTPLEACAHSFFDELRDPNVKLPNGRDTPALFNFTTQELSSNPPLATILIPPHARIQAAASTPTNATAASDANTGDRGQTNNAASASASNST
How it was run: (§2)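 E. coli expressing the P450 2A6 variant plus reductase were grown 42 h at 30 °C with the indole added. DMSO extract (0.3 µL) was tested on axin-purified porcine GSK-3α/β with GS-1 peptide in buffer A, 15 µM [γ-33P]ATP, 30 °C. Residual activity given as % of a DMSO control. Means of duplicates.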

[2] = biological target: T2, Cyclin-dependent kinase 5/CDK5 activator 1 (Homo sapiens) (UniProt Q00535+Q15078); assay: Residual Cyclin-dependent kinase 5-p35nck5a activity with L240C/N297Q mutant cytochrome P450 2A6 extract; type: protein-complex assay
T2 sequence (Q00535 whole entry): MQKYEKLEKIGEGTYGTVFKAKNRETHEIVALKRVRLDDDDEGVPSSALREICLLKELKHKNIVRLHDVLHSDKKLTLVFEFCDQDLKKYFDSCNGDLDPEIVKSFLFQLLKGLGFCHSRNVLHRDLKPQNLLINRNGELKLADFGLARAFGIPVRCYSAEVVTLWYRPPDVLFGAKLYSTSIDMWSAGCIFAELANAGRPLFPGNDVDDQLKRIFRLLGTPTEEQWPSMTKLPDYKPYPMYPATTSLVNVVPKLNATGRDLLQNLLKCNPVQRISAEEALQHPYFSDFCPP
T2 sequence (Q15078 99-307 partner limits assumed): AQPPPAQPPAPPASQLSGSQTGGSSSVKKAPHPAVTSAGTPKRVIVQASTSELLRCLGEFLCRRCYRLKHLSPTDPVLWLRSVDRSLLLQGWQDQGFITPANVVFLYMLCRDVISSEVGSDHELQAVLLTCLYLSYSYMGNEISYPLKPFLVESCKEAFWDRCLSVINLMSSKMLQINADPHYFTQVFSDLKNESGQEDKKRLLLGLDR
How it was run: (§3)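 The indole was fed to E. coli expressing the P450 2A6 variant with NADPH-P450 reductase, grown 42 h at 30 °C. Extract in DMSO (0.3 µL) was added to the CDK5/p25 histone H1 assay: buffer C, 15 µM [γ-33P]ATP, 30 °C. Residual activity given as % of a DMSO-only control. Means of duplicates.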

[3] = biological target: T1, Glycogen synthase kinase-3; assay: Inhibition of porcine GSK-3-alpha/beta kinase; type: protein assay, Sus scrofa; details: target entry is the homologue from another species
How it was run: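 Porcine brain GSK-3α/β, purified on immobilized axin and diluted 1/100 in 1 mg/mL BSA with 10 mM DTT. Substrate GS-1 phosphopeptide in buffer A (Tris-HCl pH 7.5, MgCl2, EGTA, DTT, heparin) with 15 µM [γ-33P]ATP, 30 min at 30 °C. Read by P81 filter binding and scintillation counting. Duplicates; IC50 as % of control activity.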

[4] = biological target: Cyclin-dependent kinase 5/CDK5 activator 1 (Homo sapiens, UniProt Q00535); assay: Inhibition of Cyclin-dependent kinase 5-p35nck5a; type: protein-complex assay
Cyclin-dependent kinase 5/CDK5 activator 1, sequence (Q00535 whole entry, the tested form may be a part): as the sequence (Q00535 whole entry) above
Cyclin-dependent kinase 5/CDK5 activator 1, sequence (Q15078 whole entry, further chain, the tested form may be a part): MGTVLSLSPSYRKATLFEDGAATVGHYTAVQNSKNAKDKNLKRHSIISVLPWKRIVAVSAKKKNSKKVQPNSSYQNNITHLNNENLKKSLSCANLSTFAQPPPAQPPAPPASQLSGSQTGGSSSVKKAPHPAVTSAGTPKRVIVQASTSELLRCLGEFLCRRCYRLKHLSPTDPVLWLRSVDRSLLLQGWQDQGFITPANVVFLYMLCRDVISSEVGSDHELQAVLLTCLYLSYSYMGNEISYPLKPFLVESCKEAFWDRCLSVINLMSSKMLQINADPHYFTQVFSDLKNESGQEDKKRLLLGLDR
How it was run: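 Recombinant CDK5 and p25 (truncated p35), each expressed in E. coli as a GST fusion and glutathione-agarose purified, mixed in equal amounts. Read by P81 filter capture and scintillation counting. Expressed as % of uninhibited activity. Duplicates; IC50 determined.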

[5] = biological target: Cyclin-dependent kinase 1/cyclin B (Marthasterias glacialis); assay: Inhibition of Cyclin-dependent kinase 1-cyclin B of M-phase Marthasterias glacialis oocytes
[6] = biological target: T2, Cyclin-dependent kinase 5/CDK5 activator 1 (Homo sapiens); assay: Residual Cyclin-dependent kinase 5-p35nck5a activity with L240C-mutant cytochrome P450 2A6 extract; type: protein-complex assay
[7] = biological target: T1, Glycogen synthase kinase-3; assay: (§4) Residual porcine GSK-3-alpha/beta kinase activity with L240C mutant cytochrome P450 2A6 extract; type: protein assay; details: Sus scrofa; target entry is the homologue from another species
How it was run: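 GSK-3α/β from porcine brain, purified on immobilized axin and diluted 1/100, assayed in buffer A with GS-1 peptide substrate and 15 µM [γ-33P]ATP for 30 min at 30 °C. Phosphate incorporation read on P81 filters by scintillation counting. Bacterial extract in DMSO added; residual activity given as % of DMSO control, mean of duplicates.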

[8] = biological target: T2, Cyclin-dependent kinase 5/CDK5 activator 1 (Homo sapiens); assay: Residual Cyclin-dependent kinase 5-p35nck5a activity with wild-type cytochrome P450 2A6 extract; type: protein-complex assay; how it was run: as §3
[9] = biological target: T1, Glycogen synthase kinase-3; assay: Residual porcine GSK-3-alpha/beta kinase activity with wild-type cytochrome P450 2A6 extract; type: protein assay; details: Sus scrofa, target entry is the homologue from another species; how it was run: as §2
[10] = biological target: T1, Glycogen synthase kinase-3; assay: as §4; type: protein assay; details: Sus scrofa; target entry is the homologue from another species; how it was run: as §2; remark: listed apart in the source
[11] = biological target: T1, Glycogen synthase kinase-3; assay: as §1; type: protein assay; details: Sus scrofa; target entry is the homologue from another species; how it was run: as §2

Row | Compound | residual activity [1] [%] | residual activity [2] [%] | IC50 [3] [µM] | IC50 [4] [nM] | other results
1 | Cc1ccc2c(c1)C(=O)C(c1c(O)[nH]c3ccccc13)=N2 |  |  | 0.55 | 1900 | 
2 | COc1ccc2c(c1)C(=O)C(c1[nH]c3ccccc3c1O)=N2 |  |  | > 100 | > 100000 | IC50 [5]: > 100000 nM
3 | COc1ccc2[nH]ccc2c1 | 3 | 3 |  |  | residual activity [6]: 87%; residual activity [7]: 55%
4 | COc1ccc2[nH]c(O)c(C3=Nc4ccccc4C3=O)c2c1 |  |  | 0.8 | 1200 | IC50 [5]: 1500 nM
5 | COc1ccc2c(c1)C(=O)C(c1c(O)[nH]c3ccc(OC)cc13)=N2 |  |  | 0.2 | 800 | IC50 [5]: 400 nM
6 | O=C1/C(=C2\Nc3ccccc3C2=O)Nc2ccccc21 [INDIGO] |  |  | > 100 | > 100000 | 
7 | COc1ccc2c(c1)C(=O)C(c1[nH]c3ccc(OC)cc3c1O)=N2 |  |  | 6 | 26000 | IC50 [5]: 1200 nM
8 | COc1ccc2c(c1)C(=O)C(c1c(O)[nH]c3ccccc13)=N2 |  |  | 0.6 | 1200 | IC50 [5]: 2100 nM
9 | O=C1Nc2ccccc2/C1=C1/Nc2ccccc2C1=O [INDIRUBIN] |  |  | 2.5 |  | 
10 | Cc1ccc2[nH]c(O)c(C3=Nc4ccccc4C3=O)c2c1 |  |  | 0.8 | 5000 | 

Second part, led by results:

Row | residual activity [1] [%] | residual activity [2] [%] | IC50 [3] [µM] | IC50 [4] [nM] | Compound | other results
11 | 87 | 97 |  |  | Fc1ccc2cc[nH]c2c1 | 
12 | 15 | 19 |  |  | Cc1ccc2[nH]ccc2c1 | residual activity [8]: 89%; residual activity [9]: 45%
13 |  | 56 |  |  | Brc1ccc2[nH]ccc2c1 | residual activity [6]: 44%; residual activity [10]: 22%; residual activity [11]: 25%
14 | 89 | 103 |  |  | c1cnc2[nH]ccc2c1 | 
15 | 71 | 99 |  |  | COC(=O)c1ccc2[nH]ccc2c1 | 
16 |  | 82 |  |  | Clc1cccc2cc[nH]c12 | residual activity [11]: 110%
17 | 76 | 81 |  |  | c1ccc2[nH]ccc2c1 | residual activity [8]: 78%; residual activity [9]: 68%
18 | 62 | 80 |  |  | COc1cc2cc[nH]c2cc1OC | 
19 | 42 | 73 |  |  | Nc1ccc2[nH]ccc2c1 | 
20 |  | 107 |  |  | O=[N+]([O-])c1ccc2cc[nH]c2c1 | residual activity ([9]; in the assay text read “cytochrome P450 2A6 L240C/N297Q mutant” for “wild-type cytochrome P450 2A6”): 63%
21 | 59 | 90 |  |  | Cc1cccc2cc[nH]c12 | 
